Assay results reported in ChEMBL document CHEMBL4312027, “Synthesis, characterization, and biological activity of a triphenylphosphonium-containing imidazolium salt against select bladder cancer cell lines” (Eur J Med Chem, 2020).
The source made the active and inactive calls. The rule behind the calls is not given here.

Experiments:
SW-620 = assay: Growth inhibition of human SW620 cells assessed as growth percent at 10 uM incubated for 48 hrs by sulforhodamine B assay relative to control; type: functional; conditions: SW-620, 48 h, read-out: Activity
PC-3 = assay: Growth inhibition of human PC3 cells assessed as growth percent at 10 uM incubated for 48 hrs by sulforhodamine B assay relative to control; type: functional; conditions: PC-3, 48 h, read-out: Activity
J82 = assay: Cell cycle arrest in human J82 cells assessed as increase in cell accumulation at sub-G1 phase at 250 to 500 uM incubated for 1 hr measured after culturing in normal medium for 24 hrs by propidium iodide/RNase staining based FACScan flow cytometry analysis; type: functional
Method in brief: (§1)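 Seeded at 300,000 cells/well in triplicate per treatment; 24 h later exposed to 250 or 500 μM or vehicle for 1 h. After 24 h in normal media, media plus cells were collected, washed, fixed in cold 70% ethanol (4 °C, 30 min), treated with phosphate citric acid buffer, stained with PI/RNase and gated for sub-G1 by flow cytometry.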

SN12C = assay: Growth inhibition of human SN12C cells assessed as growth percent at 10 uM incubated for 48 hrs by sulforhodamine B assay relative to control; type: functional; conditions: read-out: Activity
UACC-257 = assay: Growth inhibition of human UACC257 cells assessed as growth percent at 10 uM incubated for 48 hrs by sulforhodamine B assay relative to control; type: functional; conditions: UACC-257, 48 h, read-out: Activity
NCI/ADR-RES = assay: Growth inhibition of human NCI/ADR-RES cells assessed as growth percent at 10 uM incubated for 48 hrs by sulforhodamine B assay relative to control; type: functional; conditions: read-out: Activity
DU-145 = assay: Growth inhibition of human DU145 cells assessed as growth percent at 10 uM incubated for 48 hrs by sulforhodamine B assay relative to control; type: functional; conditions: DU-145, 48 h, read-out: Activity
NCI-H226 = assay: Growth inhibition of human NCI-H226 cells assessed as growth percent at 10 uM incubated for 48 hrs by sulforhodamine B assay relative to control; type: functional; conditions: NCI-H226, 48 h, read-out: Activity
MDA-MB-231 = assay: Growth inhibition of human MDA-MB-231 cells assessed as growth percent at 10 uM incubated for 48 hrs by sulforhodamine B assay relative to control; type: functional; conditions: MDA-MB-231, 48 h, read-out: Activity
SF-268 = assay: Growth inhibition of human SF268 cells assessed as growth percent at 10 uM incubated for 48 hrs by sulforhodamine B assay relative to control; type: functional; conditions: SF-268, 48 h, read-out: Activity
786-0 = assay: Growth inhibition of human 786-0 cells assessed as growth percent at 10 uM incubated for 48 hrs by sulforhodamine B assay relative to control; type: functional; conditions: 786-0, 48 h, read-out: Activity
UMUC3 = assay: Cell cycle arrest in human UM-UC-3 cells assessed as increase in cell accumulation at sub-G1 phase at 250 to 500 uM incubated for 1 hr measured after culturing in normal medium for 24 hrs by propidium iodide/RNase staining based FACScan flow cytometry analysis; type: functional; method in brief: as §1
SK-OV-3 = assay: Growth inhibition of human SKOV3 cells assessed as growth percent at 10 uM incubated for 48 hrs by sulforhodamine B assay relative to control; type: functional; conditions: SK-OV-3, 48 h, read-out: Activity
EKVX = assay: Growth inhibition of human EKVX cells assessed as growth percent at 10 uM incubated for 48 hrs by sulforhodamine B assay relative to control; type: functional; conditions: read-out: Activity
SF-295 = assay: Growth inhibition of human SF295 cells assessed as growth percent at 10 uM incubated for 48 hrs by sulforhodamine B assay relative to control; type: functional; conditions: SF-295, 48 h, read-out: Activity
ACHN = assay: Growth inhibition of human ACHN cells assessed as growth percent at 10 uM incubated for 48 hrs by sulforhodamine B assay relative to control; type: functional; conditions: read-out: Activity
MDA-MB-435 = assay: Growth inhibition of human MDA-MB-435 cells assessed as growth percent at 10 uM incubated for 48 hrs by sulforhodamine B assay relative to control; type: functional; conditions: MDA-MB-435, 48 h, read-out: Activity
RT-112 [1] = assay: Induction of apoptosis in human RT112 cells assessed as caspase 9 cleavage at 500 uM incubated for 1 hr and measured immediately after treatment by Western blot analysis; type: functional, cell-based
Method in brief: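 RT112 seeded 300,000/well; after 24 h, 250 or 500 μM or vehicle. Cells plus floating debris harvested immediately or 24 h after treatment, lysed in RIPA with protease inhibitors. About 30 μg protein heated 10 min at 95 °C with DTT, run on SDS-PAGE. Immunoblotted for PARP and caspase 9, Ran as loading control, ECL detection.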

RT-112 [2] = assay: Growth inhibition of human RT112 cells at 1000 uM measured after 15 to 60 mins by Celltiter-Glo luminescent cell viability assay relative to control; type: functional; conditions: read-out: GI
Method in brief: (§2)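 Cells seeded 10000/well, 24 h, then exposed in ATCC-recommended medium to 62.5–2000 μM (two-fold steps) or vehicle for the set time (5–60 min), then normal medium. After 24 h, plates equilibrated 30 min at room temperature, CellTiter-Glo added, 2 min at room temperature, luminescence read. Survival relative to vehicle control; quadruplicate.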

HOP-62 = assay: Growth inhibition of human HOP62 cells assessed as growth percent at 10 uM incubated for 48 hrs by sulforhodamine B assay relative to control; type: functional; conditions: HOP-62, 48 h, read-out: Activity
RT-4 = assay: Growth inhibition of human RT4 cells measured after 1 hr by Celltiter-Glo luminescent cell viability assay; type: functional; conditions: RT-4, 1 h; method in brief: as §2
RT-112 [3] = assay: Induction of mitochondrial membrane depolarization in human RT112 cells at 200 uM measured after 2 to 4 hrs by JC-1 staining based confocal microscopy; type: functional, cell-based
Method in brief: (§3)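 RT112 cells, 200000 per glass-bottom dish, plated overnight. Exposed to 200 μM for 45 min, then JC-1 added (final 10 μg/mL) for 15 min. Confocal live imaging, excitation 485 nm, emission 530 and 590 nm, every 15 min for 6 h. Red punctate staining taken as polarized mitochondria, green as depolarized. CCCP as positive control.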

RT-112 [4] = assay: Induction of mitochondrial membrane depolarization in human RT112 cells at 200 uM measured after 1 hr by JC-1 staining based confocal microscopy; type: functional, cell-based; method in brief: as §3
TCC-SUP = assay: Growth inhibition of human TCCSUP cells measured after 1 hr by Celltiter-Glo luminescent cell viability assay; type: functional; method in brief: as §2
NCI-H322M = assay: Growth inhibition of human NCI-H322M cells assessed as growth percent at 10 uM incubated for 48 hrs by sulforhodamine B assay relative to control; type: functional; conditions: read-out: Activity
LOX IMVI = assay: Growth inhibition of human LOXIMVI cells assessed as growth percent at 10 uM incubated for 48 hrs by sulforhodamine B assay relative to control; type: functional; conditions: read-out: Activity
UACC-62 = assay: Growth inhibition of human UACC62 cells assessed as growth percent at 10 uM incubated for 48 hrs by sulforhodamine B assay relative to control; type: functional; conditions: UACC-62, 48 h, read-out: Activity

## [Br-].[Br-].c1ccc([P+](CCCc2n(Cc3ccc4ccccc4c3)c3ccccc3[n+]2Cc2ccc3ccccc3c2)(c2ccccc2)c2ccccc2)cc1
SW-620
  growth at 10 µM: 35.2%
PC-3
  growth at 10 µM: 67.5%
J82
  Activity: Active
SN12C
  growth at 10 µM: 55%
UACC-257
  growth at 10 µM: 84%
NCI/ADR-RES
  growth at 10 µM: 83.7%
DU-145
  growth at 10 µM: 82.1%
NCI-H226
  growth at 10 µM: 83.5%
MDA-MB-231
  growth at 10 µM: 51%
SF-268
  growth at 10 µM: 79%
786-0
  growth at 10 µM: 70.8%
UMUC3
  Activity: Active
SK-OV-3
  growth at 10 µM: 84.5%
EKVX
  growth at 10 µM: 59.4%
SF-295
  growth at 10 µM: 41.1%
ACHN
  growth at 10 µM: 81.4%
MDA-MB-435
  growth at 10 µM: 25.2%
RT-112 [1]
  Activity: inactive
RT-112 [2]
  inhibition of growth at 1000 µM: 100%
HOP-62
  growth at 10 µM: 61.6%
RT-4
  GI50: 150 µM
RT-112 [3]
  Activity: Active
RT-112 [4]
  Activity: inactive
TCC-SUP
  GI50: 240 µM
NCI-H322M
  growth at 10 µM: 63.8%
LOX IMVI
  growth at 10 µM: 13.8%
UACC-62
  growth at 10 µM: 37.8%
